According to BindingDB's records for doi:10.1021/jm049090z (The Bristol-Myers Squibb Pharmaceutical Research Institute, 2005):

Molecular target: T1, DNA topoisomerase 1 (Homo sapiens, UniProt P11387)
T1 sequence (P11387 whole entry): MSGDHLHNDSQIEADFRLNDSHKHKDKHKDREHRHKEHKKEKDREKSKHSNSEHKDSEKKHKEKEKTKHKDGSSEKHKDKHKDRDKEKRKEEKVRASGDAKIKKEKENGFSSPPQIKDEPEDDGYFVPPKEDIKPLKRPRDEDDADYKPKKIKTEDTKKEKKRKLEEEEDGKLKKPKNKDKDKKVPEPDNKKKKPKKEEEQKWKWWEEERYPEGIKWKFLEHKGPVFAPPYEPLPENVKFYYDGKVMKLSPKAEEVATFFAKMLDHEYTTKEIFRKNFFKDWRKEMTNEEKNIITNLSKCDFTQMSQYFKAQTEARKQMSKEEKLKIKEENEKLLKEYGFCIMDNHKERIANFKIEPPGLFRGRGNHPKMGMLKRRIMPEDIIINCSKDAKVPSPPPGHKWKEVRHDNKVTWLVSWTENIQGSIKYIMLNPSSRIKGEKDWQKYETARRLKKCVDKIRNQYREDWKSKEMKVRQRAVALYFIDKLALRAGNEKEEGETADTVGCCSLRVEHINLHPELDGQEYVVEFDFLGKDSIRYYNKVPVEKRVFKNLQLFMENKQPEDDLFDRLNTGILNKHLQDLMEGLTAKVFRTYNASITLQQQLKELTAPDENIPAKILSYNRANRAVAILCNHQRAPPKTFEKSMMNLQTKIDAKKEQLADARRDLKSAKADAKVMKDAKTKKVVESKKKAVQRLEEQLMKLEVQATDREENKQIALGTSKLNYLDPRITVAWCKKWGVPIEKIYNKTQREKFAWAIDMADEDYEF
Test: Topoisomerase I activity for single-strand breaks in the DNA substrate
Summary of the method: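 Topo I-mediated DNA cleavage assay using covalently closed, supercoiled phage PM2 DNA as substrate; read-out is induction of single-strand breaks.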

SMILES | EC50 [µM]
O=C1NC(=O)c2c1c1c3cc(F)c(F)cc3sc1c1c2c2cc(F)c(F)cc2n1C1OC(CO)C(F)(F)C(O)C1O (centres undefined) [13-(5,5-difluoro-3,4-dihydroxy-6-hydroxymethyltetrahydro-2H-2-pyranyl)-2,3,9,10-tetrafluoro-5,6,7,13-tetrahydrobenzo[4,5]thieno[2,3-a]pyrrolo[4,3-c]carbazole-5,7-dione] | 0.08
O=C1NC(=O)c2c1c1c3cc(F)c(F)cc3[nH]c1c1c2c2cc(F)c(F)cc2n1C1OC(CF)C(O)C(O)C1O (centres undefined) [2,3,9,10-tetrafluoro-12-(6-fluoromethyl-3,4,5-trihydroxytetrahydro-2H-2-pyranyl)-6,7,12,13-tetrahydro-5H-indolo[2,3-a]pyrrolo[3,4-c]carbazole-5,7-dione] | 0.48
O=C1NC(=O)c2c1c1c3cc(F)ccc3[nH]c1c1c2c2cc(F)ccc2n1C1OC(CF)[C@@H](O)C(O)C1O (some centres undefined) [Name not given] | 0.704
O=C1NC(=O)c2c1c1c3cc(F)c(F)cc3sc1c1c2c2cc(F)c(F)cc2n1C1OC(CF)C(O)C(O)C1O (centres undefined) [2,3,9,10-tetrafluoro-13-(6-fluoromethyl-3,4,5-trihydroxytetrahydro-2H-2-pyranyl)-5,6,7,13-tetrahydrobenzo[4,5]thieno[2,3-a]pyrrolo[4,3-c]carbazole-5,7-dione] | 0.24
